Screens (PubChem)
This is a sample that favours compounds with a hit; in the whole collection about 3.1% have one here.
GPR7 antagonist – GPR7 receptor antagonists, primary screen, cell-based, fluorescence, single concentration. Neuropeptides B/W receptor type 1 (Homo sapiens), P48145. AID 1861, 2009. inhibition, % at 4.4 µM. GPR7-expressing cells, fluorescence antagonist assay. actives 1.1% (n = 290,000); in the data active means inhibition above about 16%, passing the limit was not always enough;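 further: cells stimulated with the agonist NPW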
Target sequence (P48145 whole entry, looked up): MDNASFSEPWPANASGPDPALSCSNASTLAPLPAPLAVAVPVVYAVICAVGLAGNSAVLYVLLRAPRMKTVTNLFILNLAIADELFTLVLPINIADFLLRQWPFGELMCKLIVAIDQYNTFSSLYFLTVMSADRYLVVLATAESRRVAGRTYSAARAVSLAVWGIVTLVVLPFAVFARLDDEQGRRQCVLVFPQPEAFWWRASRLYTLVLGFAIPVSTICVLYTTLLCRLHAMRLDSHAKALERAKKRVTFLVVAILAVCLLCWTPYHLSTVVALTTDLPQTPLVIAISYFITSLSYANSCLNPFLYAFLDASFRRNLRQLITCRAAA
GalR3 antag – GalR3 antagonists in HEK293 cells, primary screen, cell-based, fluorescence readout; HEK293 GalR3-CNG cAMP membrane potential fluorescence; galR3 body fused to GalR1 C-terminus; inhibition, % at 3 µM; actives 0.44% (n = 360,000); AID 651719, 2012;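 active means inhibition above the screen-wide average plus 3 SD, cut at about 13% in these data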;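 further: forskolin and galanin both at EC90 stimulate the cells; cAMP rise reported by CNG channel membrane potential dye signal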
OX1R antag-1 – antagonists of human orexin 1 receptor (OX1R); Orexin/Hypocretin receptor type 1 (Homo sapiens), O43613; OX1R-expressing cells, FRET antagonist read-out; inhibition, % at 6.6 µM; actives 1.8% (n = 330,000); AID 485270, 2010; in the data active means inhibition mostly above about 38%, no sharp cut-off; inactive means mostly below about 40%
CHO parental Ca – ATP-evoked calcium signal inhibitors, parental CHO, primary screen, counter-screen for OX1R antagonist project, cell-based, fluorescence, Fluo-8 calcium dye. actives 0.63% (n = 330,000). inhibition, % at 5.6 µM. parental CHO-K1, ATP-induced calcium, Fluo-8 fluorescence;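 active means inhibition above that plate's mean sample inhibition plus 3 SD, cut at about 26% in these data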
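Material: parental CHO cells / Compound: single nominal dose of 5.6 µM per compound / Signal: Fluo-8 fluorescence / Replicates: singlicate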
OX1R antag-2 – OX1R (HCRTR1) antagonists, primary screen, fluorescence, CHO/OX1R cells, Fluo-8 calcium, orexin A; Fluo-8 calcium fluorescence; actives 0.43% (n = 330,000); inhibition, % at 5 µM; AID 434989, 2010; Orexin/Hypocretin receptor type 1 (Homo sapiens), O43613;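 active means inhibition above its plate's threshold, mean inhibition of all tested compounds on the plate plus 3 SD, cut at about 37% in these data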
OX1R HTRF conf – OX1R (HCRTR1) antagonists, confirmation, cell-based, HTRF | shares compounds with OX1R antag-1 | OX1R-expressing cells, HTRF antagonist assay | actives 49% (n = 1,800) | inhibition, % at 6.6 µM | AID 492964, 2010; in the data active means inhibition above about 55%;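 further: CHO cells expressing OX1R stimulated with orexin A at about EC80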
CHO-K1 HTRF cnt – signal inhibition in parental CHO-K1 cells, counter-screen for OX1R antagonist project, cell-based, HTRF; shares compounds with OX1R antag-1; HTRF counterscreen; inhibition, % at 6.6 µM; actives 48% (n = 1,800); in the data active means inhibition above about 17%
A number is an active result; 0 = inactive; - = not tested or not shown.

SMILES | GPR7 antagonist | GalR3 antag | OX1R antag-1 | CHO parental Ca | OX1R antag-2 | OX1R HTRF conf | CHO-K1 HTRF cnt
CCC(C)c1ccc(C(C)NC(=S)NCc2ccc(F)cc2)cc1 (configuration not stated) | 0 | 0 | 0 | 0 | 0 | - | -
Cc1ccc(NCc2nnc(SCC(N)=O)o2)c(C)c1 | 0 | 0 | 0 | 0 | 0 | - | -
O=C(O)CCNc1ccc(NCCC(=O)O)c2c1C(=O)c1ccccc1C2=O | 0 | 0 | 104 | 0 | 0 | 61 | 86
Cc1ccc(N2CN=c3s/c(=C\c4cccnc4)c(=O)n3C2)cc1 | 0 | 0 | 98.6 | 0 | 0 | 0 | 48.9
COc1ccccc1NC(=O)C(C)Sc1nc2ccccc2c(=O)n1CC1CCCO1 (configuration not stated) | - | 0 | 0 | 0 | 0 | - | -
CCCCN1C(=O)C(CC(=O)NCc2cccs2)CC(C(=O)N(C(C)C)C(C)C)=C1C (configuration not stated) | - | 0 | - | - | - | - | -
O=[N+]([O-])c1ccc(/C=N/Nc2nc(N3CCCC3)nc(N3CCCC3)n2)o1 | 0 | 0 | 0 | 0 | 0 | - | -
CC1CCCCC1NC(=O)CN(C)S(=O)(=O)c1cccc2nsnc12 (configuration not stated) | 0 | 0 | 83.9 | 0 | 0 | 0 | 24.4
CN(c1ccc(OCC(=O)NC2CCC(O)CC2)cc1)S(=O)(=O)c1ccc(Cl)cc1 (configuration not stated) | - | 0 | 0 | 0 | 0 | - | -
COC(=O)c1ccc2nc(-c3ccc(C)cc3)c(CC(C)(C)C)n2c1 | - | 0 | - | - | - | - | -
C[C@H](CO)N1C[C@H](C)[C@@H](CN(C)Cc2ccc(C(=O)O)cc2)Oc2ccc(NS(=O)(=O)c3cn(C)cn3)cc2C1=O | - | 0 | 0 | 0 | 0 | - | -
COc1ccc(Cl)cc1NC(=O)CN(C)Cc1cccs1 | 0 | 0 | 0 | 0 | 0 | - | -
OC(c1ccccc1)(c1ccccc1)C1CCN(CCCOc2ccc(-c3cccnc3)cc2)CC1 | - | 0 | - | - | - | - | -
CN(C)c1ccc(/C=C2/C[N+](C)(C)C/C(=C/c3ccc(N(C)C)cc3)C2=O)cc1 | - | 0 | - | - | - | - | -
Cc1cc[n+](CC(=O)c2cc3ccccc3oc2=O)cc1 | 0 | 0 | 78 | 0 | 0 | 69 | 86
COc1cccc(CNC(=O)c2cc3oc4ccccc4c3n2C)c1OC | 0 | 0 | 0 | 0 | 0 | - | -
COc1cccc(C(=O)NC2CC3CCCC(C2)N3CC(=O)Nc2ccccc2C(F)(F)F)c1 (configuration not stated) | 0 | 0 | 90 | 0 | 0 | 89 | 0
O=[N+]([O-])c1ccc(N2CCCCC2)nc1N1CCCCC1 | 0 | 0 | 0 | 0 | 0 | - | -
O=c1nc(-c2ccccc2)cn[nH]1 | 0 | 0 | 148 | 0 | 0 | 0 | 37
CC1(C(=O)NCc2ccccc2)CN(S(C)(=O)=O)CC(=O)N1C1CCN(Cc2ccccc2)CC1 (configuration not stated) | - | 0 | - | - | - | - | -
Cc1ccc(C(=O)/C=C2\NCC(C)NC2=O)cc1 (configuration not stated) | 0 | 0 | 78 | 0 | 0 | 0 | 18
CCOC(=O)N1CCC(NC(=S)Nc2ccc3nc(N4CCN(C)CC4)cc(C)c3c2)CC1 | 0 | 0 | 105.3 | 0 | 0 | 0 | 0
Cc1cc(C2C(=O)NC(=O)C2=O)c(C)cc1Br (configuration not stated) | - | 0 | - | - | - | - | -
CCC1(C)N=c2c(c(=O)n(C)c(=O)n2C)=NO1 (configuration not stated) | 0 | 0 | 123.4 | 0 | 0 | 0 | 25.6
CC(C)CN(C(=O)c1cc([N+](=O)[O-])cc([N+](=O)[O-])c1)C1CCS(=O)(=O)C1 (configuration not stated) | - | 0 | 91.3 | 0 | 0 | 69.9 | 50.2
CC1CCCC(NC(=O)C2CCN(C(=O)Nc3ccccc3)CC2)C1C (configuration not stated) | - | 0 | 0 | 0 | 0 | - | -
